Broadly, the half-life is the time needed for the level to fall by half in the phase considered. What is called bioavailability is the share of a dose that reaches the circulation, judged against a reference dose that is usually intravenous. For orientation: clearance means a measure of how efficiently the substance is removed, as volume per time. For orientation: inhibition means the change of the read-out against control, counted positive when it falls.

The structures appear in SMILES notation. Calls of active or inactive are those of the source.

The source of these data is ChEMBL document CHEMBL1158625, “Design of 1-piperazinyl-4-arylphthalazines as potent Smoothened antagonists” (Bioorg Med Chem Lett, 2010).

Data set [1] can be described thus: Volume of distribution at steady state in dog at 0.5 mg/kg, iv. Type of data set: ADME, organism-based, Canis lupus familiaris. The arrangement: dose 0.5 mg/kg, route intravenous. As to conditions: in vivo, read-out: Vdss.
Data set [2] in a line: Half life in mouse at 1 mg/kg, iv. Type of data set: ADME, organism-based. On the set-up: dose 1 mg/kg, route intravenous. To be noted: in vivo.
Data set [3] is described as follows: Metabolic stability in human liver microsome assessed as compound turnover after 30 mins. Type of data set: ADME. As to conditions: liver microsomes, read-out: Stability. In outline:
(§1)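 Pooled human or rat liver microsomes (0.25 mg/mL), 37 °C, phosphate buffer pH 7.4, test compound 1 µM; NADPH 1 mM final; quenched at 0 or 30 min with organic solvent; unchanged parent by reversed-phase LC-MS/MS; percent turnover from peak area at 30 versus 0 min.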
Background: Liver microsomes are a subcellular fraction often used to study metabolism.

Data set [4] in a line: Oral bioavailability in mouse at 2 mg/kg. Type of data set: ADME, organism-based. As to conditions: in vivo.
Data set [5] is described as follows: Half life in dog at 0.5 mg/kg, iv. As to conditions: in vivo. Type of data set: ADME, organism-based, Canis lupus familiaris. The arrangement: dose 0.5 mg/kg, route intravenous.
Data set [6] can be described thus: Oral bioavailability in cynomolgus monkey at 2 mg/kg. Type of data set: ADME, organism-based, Macaca fascicularis. To be noted: in vivo.
Data set [7] in a line: Metabolic stability in rat liver microsome assessed as compound turnover after 30 mins. Type of data set: ADME. As to conditions: liver microsomes, read-out: Stability. The method, boiled down: as §1
Data set [8] in a line: Volume of distribution at steady state in rat at 0.5 mg/kg, iv. Type of data set: ADME, organism-based. As to conditions: in vivo, read-out: Vdss. The arrangement: dose 0.5 mg/kg, route intravenous.
The species named for another data set is Mus musculus. Nature of the data set: Reduction in Gli1 mRNA expression in mouse skin after 6 hrs of treatment by RT-PCR. Type of data set: functional, organism-based. In outline:
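Mouse hind flanks depilated with wax; five days later single oral dose 2, 20 or 100 mg/kg; skin harvested after 6 h; Gli1 RNA by quantitative real-time PCR normalized to RGS (Pitx2) RNA; four mice per group, two samples each; Dunnett's method; plasma levels also measured.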

A short description of data set [9]: Clearance in dog at 0.5 mg/kg, iv. Type of data set: ADME, organism-based, Canis lupus familiaris. On the set-up: dose 0.5 mg/kg, route intravenous. To be noted: in vivo.
Data set [10] can be described thus: Clearance in mouse at 1 mg/kg, iv. Type of data set: ADME, organism-based. The arrangement: dose 1 mg/kg, route intravenous. As to conditions: in vivo.
For another data set, the target named is CYP2D6 (Homo sapiens, UniProt P10635). Nature of the data set: Inhibition of human CYP2D6 at 3 uM by HPLC-MS. Type of data set: ADME.
A short description of data set [11]: Half life in cynomolgus monkey at 0.5 mg/kg, iv. Type of data set: ADME, organism-based, Macaca fascicularis. On the set-up: dose 0.5 mg/kg, route intravenous. To be noted: in vivo.
Data set [12] in a line: Clearance in cynomolgus monkey at 0.5 mg/kg, iv. Type of data set: ADME, organism-based, Macaca fascicularis. The arrangement: dose 0.5 mg/kg, route intravenous. As to conditions: in vivo.
Data set [13] can be described thus: Volume of distribution at steady state in mouse at 1 mg/kg, iv. Type of data set: ADME, organism-based. The arrangement: dose 1 mg/kg, route intravenous. To be noted: in vivo, read-out: Vdss.
Data set [14] can be described thus: Clearance in rat at 0.5 mg/kg, iv. Type of data set: ADME, organism-based. As to conditions: in vivo. On the set-up: dose 0.5 mg/kg, route intravenous.
Data set [15] in a line: Oral bioavailability in dog at 2 mg/kg. Type of data set: ADME, organism-based, Canis lupus familiaris. To be noted: in vivo.
A short description of data set [16]: Volume of distribution at steady state in cynomolgus monkey at 0.5 mg/kg, iv. To be noted: in vivo, read-out: Vdss. Type of data set: ADME, organism-based, Macaca fascicularis. The arrangement: dose 0.5 mg/kg, route intravenous.
The test system of a further data set is Medulloblastoma cell. Description: Antitumor activity against mouse Ptch+/- p53-/- medulloblastoma cells xenografted Harlan nu/nu mouse at 10 mg/kg, po qd administered after 8 days tumor implantation measured after 15 days. On the set-up: dose 10 mg/kg. Type of data set: functional, organism-based. The method, boiled down: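 Tumors from p53-/- Ptch+/- crossbred mice transplanted into immunocompromised mice; after 8 days animals randomized to compound 10 mg/kg QD oral or vehicle; tumor volume followed, reduction assessed day 15 versus treatment onset day 8; ten mice per group; Dunnett's method.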

For another data set, the target named is CYP3A4 (Homo sapiens, UniProt P08684). Nature of the data set: Inhibition of human CYP3A4 at 3 uM by HPLC-MS. Type of data set: ADME.
Data set [17] can be described thus: Half life in rat at 0.5 mg/kg, iv. Type of data set: ADME, organism-based. On the set-up: dose 0.5 mg/kg, route intravenous. As to conditions: in vivo.
Data set [18] in a line: Oral bioavailability in rat at 2 mg/kg. Type of data set: ADME, organism-based. As to conditions: in vivo.

Chain of CYP3A4 (P08684 whole entry): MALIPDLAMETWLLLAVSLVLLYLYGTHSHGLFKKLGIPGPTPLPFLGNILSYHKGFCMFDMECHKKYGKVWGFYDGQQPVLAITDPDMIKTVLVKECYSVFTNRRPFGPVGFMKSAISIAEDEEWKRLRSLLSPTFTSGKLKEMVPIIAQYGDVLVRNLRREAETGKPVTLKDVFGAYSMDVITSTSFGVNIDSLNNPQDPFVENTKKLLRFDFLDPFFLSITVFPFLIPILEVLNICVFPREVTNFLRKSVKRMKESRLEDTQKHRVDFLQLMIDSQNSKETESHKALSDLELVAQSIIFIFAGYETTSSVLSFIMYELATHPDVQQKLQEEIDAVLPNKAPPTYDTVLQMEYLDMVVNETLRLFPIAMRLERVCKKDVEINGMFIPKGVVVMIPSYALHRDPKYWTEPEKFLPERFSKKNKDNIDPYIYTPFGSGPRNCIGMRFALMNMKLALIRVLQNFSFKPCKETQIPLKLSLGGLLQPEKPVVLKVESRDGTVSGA
Chain of CYP2D6 (P10635 whole entry): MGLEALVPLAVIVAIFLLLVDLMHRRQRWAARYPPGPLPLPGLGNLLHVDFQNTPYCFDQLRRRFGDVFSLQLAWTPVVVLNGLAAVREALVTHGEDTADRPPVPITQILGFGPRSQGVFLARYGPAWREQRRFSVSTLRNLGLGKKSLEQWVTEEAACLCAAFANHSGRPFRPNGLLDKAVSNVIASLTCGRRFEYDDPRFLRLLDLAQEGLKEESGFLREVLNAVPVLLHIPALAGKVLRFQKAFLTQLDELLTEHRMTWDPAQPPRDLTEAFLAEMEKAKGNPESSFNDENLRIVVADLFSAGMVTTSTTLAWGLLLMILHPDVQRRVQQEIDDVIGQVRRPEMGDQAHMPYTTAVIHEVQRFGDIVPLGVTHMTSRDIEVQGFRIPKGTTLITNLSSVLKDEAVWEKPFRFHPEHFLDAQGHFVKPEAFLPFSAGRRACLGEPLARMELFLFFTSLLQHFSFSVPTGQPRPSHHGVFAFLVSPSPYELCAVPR

Take `C[C@@H]1CN(C(=O)c2ccccc2)CCN1c1nnc(-c2ccc(C(F)(F)F)cc2)c2ccccc12`: the Vd in data set [1] is 2.96 L/kg; in data set [8], 5.07 L/kg; in [13], 1.4 L/kg; in [16], 2.52 L/kg. Moreover, the half-life in data set [2] was 3.4 h; in data set [5], 10 h; in [11], 4.3 h; in data set [17] it was 9.5 h. Also, the results for the metabolised at 0.5 h in [3] and in data set [7] were 13% and 11%, respectively. Also, the bioavailability came to 65% in [4], 31% in data set [6], 60% in [15] and 39% in data set [18]. In addition, the Activity entry in the data set filed under Mus musculus was “Dose-dependent effect”. The clearance in data set [9] was 3.33 mL/min/kg; in data set [10] it was 5 mL/min/kg; in data set [12], 8.83 mL/min/kg; in [14] it was 6.83 mL/min/kg. Also, the inhibition at 3 µM is 15% at CYP2D6 and < 10% against CYP3A4. Moreover, the outcome with Medulloblastoma cell was Active.
